Measured values gathered from unrelated publications.
Lines come from different studies, so protocols differ.
Target: Dual specificity tyrosine-phosphorylation-regulated kinase 1B (DYRK1B, Homo sapiens, UniProt Q9Y463)
Method: competition with immobilised ligand

SMILES	observed	tested at	remaining binding
Nc1c(C(=O)NCc2ccc(C(=O)NCCCC3CCCCC3)cc2)cnn1-c1ccccc1	cell-free assay	0.1 µM	100%
CN(CCCC(F)(F)F)c1nccc(-c2cnn3ncccc23)n1	binding	1 µM	39%
O=C(NCCCN1CCOCC1)c1ccc(Nc2ncc(Cl)c(-c3ccc(Cl)s3)n2)cc1	binding	1 µM	13%
c1cncc(-c2cccc(Nc3nccc(NC4CCCCC4)n3)c2)c1	binding	10 µM	38%
CNCc1ccccc1-c1csc([C@H](C)Nc2nc(C)nc3cc(OC)c(OC)cc23)c1	cell-free assay	1 µM	55%
COC(=O)Nc1nc2ccc(C(=O)c3ccccc3)cc2[nH]1	cell-free assay	10 µM	5.6%
Cc1c[nH]c2nccc(Oc3c(F)cc(Nc4cc(Cl)nc(N)n4)cc3F)c12	cell-free assay	0.1 µM	100%
O=C(NCC1CCOCC1)c1n[nH]cc1NC(=O)c1c(F)cccc1F	binding	1 µM	10%
COc1ccc2c(c1)O[C@@H](c1ccc(OC)c(OC)c1)C[C@H]2NC(=O)C1(c2ccc3c(c2)OC(F)(F)O3)CC1	cell-free assay	1 µM	100%
Nc1ncc2c(n1)-c1c([nH]c3ccc(C#CC4CC4)cc13)CCCC2	binding	1 µM	77%
CCN1CCN(Cc2ccc(C(=O)Nc3ccc(C)c(Oc4ccc5c(c4)CC(=O)N5)c3)cc2C(F)(F)F)CC1	binding	1 µM	95%
O=C(c1ccc(Nc2nccc(-c3cc4ccccc4s3)n2)cc1)N1CCC(N2CCCC2)CC1	binding	1 µM	99%
CNC(=O)[C@@H]1CC[C@@H](n2c(-c3ccc4cnccc4c3)nc3ccc(C(=O)NCc4cccc(C(N)=O)c4)cc32)C1	binding	1 µM	45%
Cc1cnc(Nc2ccc(C(=O)N3CCC(N4CCCC4)CC3)cc2)nc1-c1cc2ccccc2s1	binding	1 µM	43%
CN(C)c1ncnc(-c2ccc3nc(Nc4cc(CN5CCN(C(=O)CC(F)(F)F)CC5)ccn4)[nH]c3c2)c1Cl	cell-free assay	1 µM	100%
